Experimental data pooled from the literature.
Compare with care: the assays were run in different laboratories.
Technique: competition with immobilised ligand
RPS6KA3 N-terminal kinase domain: Ribosomal protein S6 kinase alpha-3, N-terminal kinase domain (RPS6KA3, Homo sapiens, UniProt P51812)
RPS6KA3 C-terminal kinase domain: Ribosomal protein S6 kinase alpha-3, C-terminal kinase domain (RPS6KA3, Homo sapiens, UniProt P51812)

Cc1cnc(Nc2ccc(C(=O)N3CCC(N4CCCC4)CC3)cc2)nc1-c1cc2ccccc2s1 — remaining binding (RPS6KA3 N-terminal kinase domain; binding; 1 µM): 22%
CCN1CCN(Cc2ccc(C(=O)Nc3ccc(C)c(Oc4ccc5c(c4)CC(=O)N5)c3)cc2C(F)(F)F)CC1 — remaining binding (RPS6KA3 C-terminal kinase domain; binding; 1 µM): 100%
CC(C)(C)c1ccc(-c2nc(CBr)nn2-c2cccc(O)c2)cc1 — remaining binding (RPS6KA3 N-terminal kinase domain; cell-free assay; 10 µM): 74%
CN(C)c1nccc(-c2cnn3ncccc23)n1 — remaining binding (RPS6KA3 C-terminal kinase domain; binding; 1 µM): 99%
O=S(=O)(NC1CCC(c2cc(F)ccc2F)(S(=O)(=O)c2ccc(Cl)cc2)CC1)C(F)(F)F (stereo not shown) — remaining binding (RPS6KA3 C-terminal kinase domain; cell-free assay; 1 µM): 83%
Nc1ncc2c(n1)-c1c([nH]c3ccc(C#CC4CC4)cc13)CCCC2 — remaining binding (RPS6KA3 N-terminal kinase domain; binding; 1 µM): 73%
N[C@H]1CCN(c2nccc(-c3cnn4ncccc34)n2)C1 — remaining binding (RPS6KA3 N-terminal kinase domain; binding; 1 µM): 89%
O=C(c1ccc(Nc2ncc(Cl)c(-c3ccc(Cl)s3)n2)cc1)N1CCC(N2CCCC2)CC1 — remaining binding (RPS6KA3 N-terminal kinase domain; binding; 1 µM): 30%
O=C(Nc1c[nH]nc1C(=O)NC1CCNCC1)c1cc(F)cc(F)c1 — remaining binding (RPS6KA3 C-terminal kinase domain; binding; 1 µM): 100%
C=CC(=O)N1CCC(C(=O)NCC(=O)N2CCN(c3nc(-c4cnc(N)nc4C(F)F)nc(N4CCOCC4)n3)CC2)CC1 — remaining binding (RPS6KA3 N-terminal kinase domain; binding; 1 µM): 85%
F[C@@H]1CCN(c2nccc(-c3cnn4ncccc34)n2)C1 — remaining binding (RPS6KA3 N-terminal kinase domain; binding; 1 µM): 100%
CNC(=O)[C@@H]1CC[C@@H](n2c(-c3ccc4cnccc4c3)nc3ccc(C(=O)NCc4cccc(C(N)=O)c4)cc32)C1 — remaining binding (RPS6KA3 C-terminal kinase domain; binding; 1 µM): 100%
O=C(NCCCN1CCOCC1)c1ccc(Nc2nccc(-c3cc4ccccc4s3)n2)cc1 — remaining binding (RPS6KA3 C-terminal kinase domain; binding; 1 µM): 73%
c1ccc(N2CCN(Cc3nc4ccccc4[nH]3)CC2)nc1 — remaining binding (RPS6KA3 C-terminal kinase domain; binding; 1 µM): 100%
O=C(NCC1CCOCC1)c1n[nH]cc1NC(=O)c1c(F)cccc1F — remaining binding (RPS6KA3 N-terminal kinase domain; binding; 1 µM): 78%
COc1ncc2cc3ccccc3nc2c1C#N — remaining binding (RPS6KA3 N-terminal kinase domain; cell-free assay; 5 µM): 89%
c1cnn2ncc(-c3ccnc(N4CCC45COC5)n3)c2c1 — remaining binding (RPS6KA3 N-terminal kinase domain; binding; 1 µM): 61%
FC(F)(F)Oc1cccc(-c2cnc3ccc(-c4ccncc4)nn23)c1 — remaining binding (RPS6KA3 N-terminal kinase domain; binding; 5 µM): 57%
Cc1cnn2ncc(-c3ccnc(N(C)C)n3)c2c1 — remaining binding (RPS6KA3 N-terminal kinase domain; binding; 1 µM): 95%
c1cncc(-c2cccc(Nc3nccc(NC4CCCCC4)n3)c2)c1 — remaining binding (RPS6KA3 N-terminal kinase domain; binding; 10 µM): 42%
C[C@H](NC(=O)c1cnc2n1[C@](C)(Cc1ccc(C#N)cc1)C(=O)N2c1cc(Cl)c(F)c(Cl)c1)C(=O)NC1(c2ccccn2)CC1 — remaining binding (RPS6KA3 N-terminal kinase domain; cell-free assay; 1 µM): 100%
C[C@@H](c1ccc(-n2cnc3c(N)ncnc32)cc1)N1CCc2nn(C)c(Cc3ccccc3)c2C1=O — remaining binding (RPS6KA3 N-terminal kinase domain; binding; 0.1 µM): 56%
O=C(NCCCN1CCOCC1)c1ccc(Nc2ncc(Cl)c(-c3ccc(Cl)s3)n2)cc1 — remaining binding (RPS6KA3 C-terminal kinase domain; binding; 1 µM): 100%
COc1ccnn2ncc(-c3ccnc(N(C)C)n3)c12 — remaining binding (RPS6KA3 N-terminal kinase domain; binding; 1 µM): 85%
NS(=O)(=O)c1cc(NC(=O)C2(c3ccccc3Cl)CC2)ccc1Oc1cccc(Cl)c1 — remaining binding (RPS6KA3 N-terminal kinase domain; cell-free assay; 1 µM): 92%
C[C@H]1CCN(c2nccc(-c3cnn4ncccc34)n2)C1 — remaining binding (RPS6KA3 N-terminal kinase domain; binding; 1 µM): 78%
CN(c1ccnc(CNc2nc(Nc3ccc4c(c3)CC(=O)N4)ncc2C(F)(F)F)n1)S(C)(=O)=O — remaining binding (RPS6KA3 N-terminal kinase domain; cell-free assay; 1 µM): 25%
O=C(c1ccc(Nc2ncc(Cl)c(-c3cc4ccccc4s3)n2)cc1)N1CCC(N2CCCC2)CC1 — remaining binding (RPS6KA3 C-terminal kinase domain; binding; 1 µM): 77%
C[C@@]1(Cc2ccc(C#N)cc2)C(=O)N(c2cc(Cl)cc(Cl)c2)c2ncc(C(=O)NC3(c4nc(C5CCC5)no4)CC3)n21 — remaining binding (RPS6KA3 C-terminal kinase domain; cell-free assay; 1 µM): 100%
O=C(c1ccc(Nc2nccc(-c3cc4ccccc4s3)n2)cc1)N1CCC(N2CCCC2)CC1 — remaining binding (RPS6KA3 C-terminal kinase domain; binding; 1 µM): 66%
Cc1nccc(COC(=O)N2C[C@@H]3[C@@H](CNC(=O)c4ccc5[nH]nnc5c4)[C@@H]3C2)n1 — remaining binding (RPS6KA3 C-terminal kinase domain; cell-free assay; 1 µM): 86%
COc1cnc(Nc2cccc(S(N)(=O)=O)c2)nc1N1CCN(c2ccccc2)C(=O)C1 — remaining binding (RPS6KA3 C-terminal kinase domain; binding; 1 µM): 97%
Cc1c(NC(=O)c2cc(C(N)=O)nc3cc(F)ccc23)c(C(F)(F)F)nn1Cc1ccc(C(C)(C)C)cc1 — remaining binding (RPS6KA3 N-terminal kinase domain; cell-free assay; 1 µM): 100%
COc1cnc(Nc2cccc(S(N)(=O)=O)c2)nc1N1CCN(c2ccccc2)CC1 — remaining binding (RPS6KA3 N-terminal kinase domain; binding; 1 µM): 89%
